Source: PubChem
L major viab: Leishmania major promastigote growth inhibition; Leishmania major promastigotes, resazurin fluorescence viability; inhibition, % at 10 µM; actives 9% (n = 200,000); in the data active means inhibition above about 50%;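 further: promastigotes grown with compound for 44 hours at 28 °C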
TNAP act hi DEA: increases human TNAP activity under high phosphate acceptor concentration. P05186. 200,000 tested, under 10 active. AID 1136. activation factor at 20 µM. purified TNAP, CDP-star luminescence, 1 M DEA, 30 min; hits give high values; 0 = EDTA background, 1 = DMSO-only activity;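 active means activation factor at least 2 at 20 µM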
Target sequence (P05186 whole entry, looked up): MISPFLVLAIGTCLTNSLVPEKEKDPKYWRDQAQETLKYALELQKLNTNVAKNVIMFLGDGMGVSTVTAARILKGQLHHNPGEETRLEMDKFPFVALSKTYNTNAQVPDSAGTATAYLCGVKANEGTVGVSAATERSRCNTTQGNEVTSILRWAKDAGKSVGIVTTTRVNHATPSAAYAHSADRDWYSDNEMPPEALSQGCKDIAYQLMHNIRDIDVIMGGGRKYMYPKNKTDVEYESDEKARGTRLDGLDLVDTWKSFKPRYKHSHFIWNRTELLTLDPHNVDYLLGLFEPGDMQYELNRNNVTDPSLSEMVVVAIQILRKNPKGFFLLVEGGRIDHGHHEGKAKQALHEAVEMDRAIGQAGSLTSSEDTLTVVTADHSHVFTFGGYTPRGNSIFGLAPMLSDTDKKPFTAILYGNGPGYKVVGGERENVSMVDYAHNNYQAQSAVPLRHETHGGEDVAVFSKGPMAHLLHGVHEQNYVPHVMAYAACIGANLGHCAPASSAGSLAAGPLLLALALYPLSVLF
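Test system – human TNAP · Doses – 20 µM single point · Incubation – 30 min, room temperature · Signal – luminescent substrate turnover signal · Read-out basis – activation factor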
HCT116 bCat-KO: beta-catenin-lacking colon tumor cell growth suppression; HCT116 beta-catenin knockout viability, CellTiter-Glo, 60 h; hits give low values; viability, % at 10 µM; actives 1.5% (n = 140,000); AID 818;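 active means viability at or under a set limit, the compound median less 4 SD, cut at about 6% in these data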
TNAP inh hiacc: TNAP (human) inhibition, high acceptor; P05186; purified TNAP, CDP-star luminescence, 1 M DEA; inhibition, % at 20 µM; actives 0.03% (n = 200,000); AID 1135;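 active means over 50% inhibition of tissue-nonspecific alkaline phosphatase at 20 µM in the single-dose screen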
PTEN del growth: PTEN-deleted cell growth suppression. HCT116 PTEN-null viability, CellTiter-Glo, 60 h; hits give low values. viability, % at 10 µM. actives 1.2% (n = 140,000). AID 827;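 active means viability at or below a set limit, 4 SD under the median of all tested compounds, cut at about 3.7% in these data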;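 further: PTEN knockout HCT116 line with beta catenin targeted HCT116 as companion control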
TNAP inh noacc: TNAP (human) inhibition, acceptor-free conditions | purified TNAP, CDP-star luminescence, 30 min | actives 0.26% (n = 200,000) | inhibition, % at 20 µM;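 active means tissue-nonspecific alkaline phosphatase inhibition above about 50% at 20 µM in the single-dose screen, limit read from the data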
Large screens that a line does not name were inactive. This is a sample that favours compounds with a hit; in the whole collection about 9.6% have one here.

Cc1ccc(Cl)cc1NC1=C/C(=N\S(=O)(=O)c2cccs2)c2ccccc2C1=O	L major viab 100, HCT116 bCat-KO 1.6, PTEN del growth 1.1
COc1ccccc1CNC(=O)CSc1ccc(-c2cccs2)nn1	L major viab 75 (no result: HCT116 bCat-KO, PTEN del growth)
Cc1cccc(-n2c(SCc3ccc(C#N)cc3)nnc2-c2c[nH]c3ccccc23)c1	L major viab 97.8
Nc1ccc(N2CCN(c3ccc(F)cc3)CC2)cc1	L major viab 78 (no result: HCT116 bCat-KO, PTEN del growth)
COc1cccc(C2C(C(=O)Nc3ccccc3)=C(C)N=c3s/c(=C/c4ccc(OCC(=O)O)cc4)c(=O)n32)c1 (centres undefined)	none
O=C(c1cccs1)N1CCN(CCCc2ccccc2)CC1	L major viab 96
CC(=O)Nc1ccc2oc(-c3ccccc3)nc2c1	none (no result: HCT116 bCat-KO, PTEN del growth)
Cc1ccccc1Nc1nc(-c2sc(NC(=O)c3ccc([N+](=O)[O-])cc3)nc2C)cs1	none
COc1ccc(C(C)(C)C)cc1NC(=O)COC(=O)c1ncc(Cl)c(Cl)c1Cl	none
COc1ccc(-c2cc(C(=O)Nc3ccccc3O)c3ccccc3n2)cc1OC	none (no result: HCT116 bCat-KO, PTEN del growth)
O=C(COC(=O)c1n[nH]c2ccccc12)NC(=O)NC12CC3CC(CC(C3)C1)C2	PTEN del growth 1.4
Cc1cccc(Oc2cc(NC(=O)Cn3cnc([N+](=O)[O-])n3)cc([N+](=O)[O-])c2)c1	L major viab 100
CCn1ccnc1CN(C)Cc1nc(-c2ccccc2)no1	none (no result: HCT116 bCat-KO, PTEN del growth)
CCCC(C(=O)NC1CCCC1)N(C(=O)Cn1nnc(-c2ccc(C)o2)n1)c1ccccc1OC (centres undefined)	L major viab 77.2
COc1ccccc1/C=C/C1(C(=O)NC2CCCC2)CC(=O)N1c1ccc(F)cc1 (centres undefined)	L major viab 85
COC(=O)c1ccc(NC(=O)CN2CCN(S(=O)(=O)c3cc(Cl)ccc3OC)CC2)cc1	L major viab 99.0
O=C(Nc1ccc(Cl)c(Cl)c1)N1CC=CCC1	L major viab 85
COc1ccc(S(=O)(=O)Nc2cc3c4c(oc3c3ccccc23)CCCC4=O)cc1	none
COc1c(F)c(F)c(C(=O)Nc2ccc(-c3nc4ccccc4[nH]3)cc2)c(F)c1F	none (no result: HCT116 bCat-KO, PTEN del growth)
CCOC(=O)C1CCN(c2ccc([N+](=O)[O-])c(C(C)=O)c2)CC1	none (no result: HCT116 bCat-KO, PTEN del growth)
COc1cccc(C2C3=C(CC(C)(C)CC3=O)Nc3cc4c(cc32)OCO4)c1 (centres undefined)	L major viab 100.0
CCCc1[nH]nc2c1C(c1ccsc1)C(C#N)=C(N)O2 (centres undefined)	none (no result: HCT116 bCat-KO, PTEN del growth)
Cc1ccccc1-c1cc(C(=O)Nc2sc(C)c(C)c2C(N)=O)c2ccccc2n1	none
O=C(COC(=O)c1c2c(nc3ccccc13)CCCC2)Nc1ccc2c(c1)OCO2	L major viab 59
N#Cc1ccc(/C=N/N=C(N)N)cc1	L major viab 79
Cc1cc(=O)oc2cc(OCC(=O)N/N=C/c3cc([N+](=O)[O-])ccc3O)ccc12	TNAP inh noacc 89
CCOC(=O)C1(Cc2ccccc2C(F)(F)F)CCN(C2CCC2)CC1	L major viab 61 (no result: HCT116 bCat-KO, PTEN del growth)
CCCCC(=O)Nc1cccc(C(=O)N/N=C/c2ccc(OC)cc2OC)c1	L major viab 100
CN(/N=C/c1ccncc1)c1cnc2ccccc2n1	none (no result: HCT116 bCat-KO, PTEN del growth)
CC(C)(C)C(=O)OCCNc1nc(-c2ccccc2)nc2ccccc12	L major viab 54
O=C(O)Cc1ccc(NC(=O)c2cccc(NC(=O)c3ccco3)c2)cc1	none (no result: HCT116 bCat-KO, PTEN del growth)
CC(=O)NC(Cc1ccc(C(C)C)cc1)C(=O)NC1CCN(C(=O)c2cccc(C)c2)CC1 (centres undefined)	none (no result: HCT116 bCat-KO, PTEN del growth)
Cc1cc(Cl)ccc1C(=O)C1CCCN(C(=O)c2n[nH]c3c2CCCC3)C1 (centres undefined)	none (no result: HCT116 bCat-KO, PTEN del growth)
CCCOc1ccc(NC(=O)CC2C(=O)N(Cc3ccccc3)C(=S)N2Cc2cccs2)cc1 (centres undefined)	L major viab 65
COc1cccc2cc(C(=O)NNC(=O)c3ccc(Br)cc3)c(=O)oc12	none (no result: HCT116 bCat-KO, PTEN del growth)
COc1ccccc1CNCc1cccc(Oc2ccccc2)c1	none (no result: HCT116 bCat-KO, PTEN del growth)
CC(C)CC(=O)Nc1cccc(NC(=O)CC(C)C)n1	L major viab 52.2
CC(C)(C)NS(=O)(=O)c1ccc(CCC(=O)Nc2cc(Cl)ccc2Oc2ccccc2)cc1	L major viab 98.0
CCOC(=O)C1=C(O)/C(=C/c2ccccn2)SC1=Nc1ccc(Cl)cc1	L major viab 65
Cc1ccccc1C(=O)NCC(=O)O	none (no result: HCT116 bCat-KO, PTEN del growth)
O=C(NCCN1C(=O)S/C(=C\c2cccnc2)C1=O)C1=NN(c2ccccc2)C(=O)CC1	none (no result: HCT116 bCat-KO, PTEN del growth)
CC1=C(C(=O)Nc2ccccc2)C(c2ccc(C)o2)n2c(s/c(=C\c3ccco3)c2=O)=N1 (centres undefined)	L major viab 83.5
CN(C)CCCN(C(=O)CCc1ccccc1)c1nc2ccc(Cl)cc2s1	L major viab 87, HCT116 bCat-KO 1.5, PTEN del growth 1.7
CCOc1ccc(Cl)cc1CN1CCOCC1	none
Cc1cc(C)nc(SCc2ccc(C(=O)N/N=C/C3CCCCC3)cc2)n1	none
COCc1nnc(NS(=O)(=O)c2c(C)cc(C)cc2C)s1	none
Cc1cc(C(=O)CN2CCCC(C)C2)c(C)n1-c1ccc(F)cc1 (centres undefined)	L major viab 73.5
O=c1cc(N2CCCCCC2)[nH]c(=O)n1-c1ccccc1Cl	none (no result: HCT116 bCat-KO, PTEN del growth)
Cc1ccccc1C(=O)Nc1ccc2nc3n(c(=O)c2c1)CCC3	none
CCOC(=O)C1(Cc2ccccc2C(F)(F)F)CCN(C(C)COC)CC1 (centres undefined)	none (no result: HCT116 bCat-KO, PTEN del growth)
Cc1cc(C)c2nc(-c3ccccn3)cc(C(=O)n3cccn3)c2c1	none (no result: HCT116 bCat-KO, PTEN del growth)
O=C(c1cccnc1)N1CCN(CCCc2ccccc2)CC1	L major viab 80
CC1CC(C)CN(C(=O)c2ccc(N3CC4CC(C3)c3cccc(=O)n3C4)c([N+](=O)[O-])c2)C1 (centres undefined)	L major viab 56.3
OC(COc1ccc2c(c1)CCC2)CN1CCN(c2ccccc2F)CC1 (centres undefined)	L major viab 74.3
COc1ccc(Oc2ccc(/C=C/C(=O)c3cccc(OC)c3)cc2[N+](=O)[O-])cc1	L major viab 100, HCT116 bCat-KO 2.0, PTEN del growth 1.9
CCOc1cc(CNc2ccc(N(C)C)cc2)cc(Br)c1OCC(=O)NC(C)(C)C	L major viab 101
CN(CCN1CCOCC1)Cc1nc(-c2ccccc2)no1	L major viab 90.2 (no result: HCT116 bCat-KO, PTEN del growth)
O=[N+]([O-])c1ccc(S(=O)(=O)NCCN2CCOCC2)cc1	none (no result: HCT116 bCat-KO, PTEN del growth)
COc1ccc(OCC(O)Cn2c(=N)n(CCN3CCOCC3)c3ccccc32)cc1 (centres undefined)	none
COCCN(C(=O)CCl)C(C(=O)NC1CCCCC1)c1ccccc1C (centres undefined)	L major viab 99, HCT116 bCat-KO 5.2, PTEN del growth 3.2
O=C(OCC(=O)N1CCc2ccccc2C1)c1cccc([N+](=O)[O-])c1	none
Cc1ccc(CN(Cc2cc3cccc(C)c3[nH]c2=O)C(=S)NCCCN(C)C)cc1	L major viab 62 (no result: HCT116 bCat-KO, PTEN del growth)
COc1ccc(CNC(=O)C(OC(=O)c2nsc(Cl)c2Cl)C(C)C)cc1 (centres undefined)	none (no result: HCT116 bCat-KO, PTEN del growth)
Cc1ccc(S(=O)(=O)N2CCC(=O)N(CCOCc3ccc(C(F)(F)F)cc3)CC2)cc1	none
COc1ccc(CC(=O)NCc2nnc(SCc3ccc(C)cc3)n2C)cc1	none
COc1cc(/C=C(/C(=O)c2cccs2)c2nc3ccccc3[nH]2)ccc1O	L major viab 100.3, HCT116 bCat-KO 3.8, PTEN del growth 2.0
CCCN1CCN(CCCNC(=S)Nc2ccc(F)cc2)CC1	none (no result: HCT116 bCat-KO, PTEN del growth)
